Common to all, as to type: biochemical
The target in assay [1] is T1, human α-glucosidase GAA (Homo sapiens, UniProt P10253). Description: In vitro apparent IC50, recombinant GAA. Summed up: (§1)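 The enzyme source was GBA2-overexpressing HEK293T lysate or recombinant human GAA. It was preincubated 30 min at 37 °C with a range of test compound concentrations, then transferred into 4-MU glucoside substrate mixture to measure residual activity. Quenched with 1 M NaOH–glycine pH 10.3; 4-MU fluorescence at λex 366/λem 445 nm. Apparent IC50 is the mean of three technical replicates.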

The target in assay [2] is T2, human β-glucosidase GBA1 (Homo sapiens, UniProt P04062, R534H).
T2 sequence (P04062 40-536 R534H): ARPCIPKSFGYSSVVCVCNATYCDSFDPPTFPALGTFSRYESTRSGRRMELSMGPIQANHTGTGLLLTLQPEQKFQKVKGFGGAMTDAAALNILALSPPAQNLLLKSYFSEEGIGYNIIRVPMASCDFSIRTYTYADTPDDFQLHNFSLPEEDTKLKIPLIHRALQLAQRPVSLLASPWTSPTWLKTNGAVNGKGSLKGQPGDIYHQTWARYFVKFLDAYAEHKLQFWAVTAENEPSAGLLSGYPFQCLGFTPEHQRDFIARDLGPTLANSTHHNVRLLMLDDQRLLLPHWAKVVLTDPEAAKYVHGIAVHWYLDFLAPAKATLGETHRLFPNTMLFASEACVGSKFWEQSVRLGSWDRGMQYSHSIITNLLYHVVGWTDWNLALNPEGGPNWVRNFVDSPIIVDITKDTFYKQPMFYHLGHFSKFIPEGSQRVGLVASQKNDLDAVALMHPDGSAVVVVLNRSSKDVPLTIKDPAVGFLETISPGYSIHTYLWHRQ
The experiment in a line: In vitro apparent IC50, recombinant GBA1. Summed up: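 Recombinant human GBA1 (Cerezyme) preincubated with a range of test compound concentrations for 30 min at 37 °C, then added to 4-MU-Glc substrate mixture to measure residual activity. Reaction quenched with 1 M NaOH–glycine (pH 10.3); 4-MU fluorescence read at λEX 366 / λEM 445 nm. Apparent IC50 is the mean of three technical replicates.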

Assay [3] has as its target T2, human β-glucosidase GBA1. The experiment in a line: Inhibition kinetics, recombinant GBA1, 2,4-DNP-β-Glc. The settings on record: irreversible inhibition, 37 °C, pH 5.2. Summed up: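 Recombinant human GBA1 preincubated with test compound for 0.5–8 min (fast inhibitors) or 0.5–360 min (slow), then added to 2,4-DNP-Glc. Residual rate taken from 400 nm absorbance versus a no-inhibitor control. kobs is the slope of −ln V/V0 versus time; kinact and KI come from a hyperbolic fit of kobs versus [I]. For fast inhibition (>50% after 30 s), kinact/KI is the linear slope at [I] ≪ KI.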

For a further assay, the target named is T3, GBA2 (Homo sapiens, UniProt Q9HCG7).
T3 sequence (Q9HCG7 1-927): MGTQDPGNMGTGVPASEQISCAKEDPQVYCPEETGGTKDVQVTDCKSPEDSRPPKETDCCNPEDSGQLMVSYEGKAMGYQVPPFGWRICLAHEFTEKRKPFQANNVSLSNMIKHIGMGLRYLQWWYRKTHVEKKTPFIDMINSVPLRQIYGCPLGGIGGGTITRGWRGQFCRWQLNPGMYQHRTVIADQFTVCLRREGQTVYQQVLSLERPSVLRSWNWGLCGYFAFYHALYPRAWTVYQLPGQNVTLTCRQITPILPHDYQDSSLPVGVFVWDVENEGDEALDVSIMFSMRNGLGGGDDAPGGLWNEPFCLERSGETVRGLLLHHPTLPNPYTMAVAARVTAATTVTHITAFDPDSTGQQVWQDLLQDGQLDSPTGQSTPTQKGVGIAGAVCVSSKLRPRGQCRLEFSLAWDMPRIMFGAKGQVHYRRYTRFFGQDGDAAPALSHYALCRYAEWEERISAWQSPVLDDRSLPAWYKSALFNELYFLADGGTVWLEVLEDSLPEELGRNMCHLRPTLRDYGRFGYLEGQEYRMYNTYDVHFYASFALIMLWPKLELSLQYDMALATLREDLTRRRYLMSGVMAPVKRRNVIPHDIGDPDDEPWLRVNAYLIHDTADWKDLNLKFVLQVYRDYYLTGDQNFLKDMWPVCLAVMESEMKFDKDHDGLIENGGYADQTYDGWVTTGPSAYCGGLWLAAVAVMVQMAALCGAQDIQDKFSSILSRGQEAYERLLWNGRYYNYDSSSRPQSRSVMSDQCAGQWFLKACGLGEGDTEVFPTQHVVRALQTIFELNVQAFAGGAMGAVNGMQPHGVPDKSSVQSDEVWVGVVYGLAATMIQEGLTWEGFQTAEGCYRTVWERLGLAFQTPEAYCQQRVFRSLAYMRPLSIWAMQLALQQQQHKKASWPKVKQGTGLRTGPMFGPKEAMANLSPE
The experiment in a line: In vitro apparent IC50, GBA2 overexpressing HEK293T lysate, 4-MU-β-Glc. The procedure, abridged: as §1

In assay [4] the target is T1, human α-glucosidase GAA. The experiment in a line: Inhibition kinetics, recombinant GAA, 2,4-DNP-α-Glc.

SMILES strings stand for the structures.

These results are taken from PMC5532717 (ACS Central Science, 2017).

By IC50 is commonly meant the concentration needed to halve the response being measured. By Ki is commonly meant the dissociation constant of the complex between target and ligand, obtained from inhibition or displacement. `OC[C@@H]1[C@@H](O)[C@H](O)[C@@H](O)[C@@H]2O[C@H]12` [Compound 1, cyclophellitol, reference compound]: the IC50 at human α-glucosidase GAA [1] was greater than 100 µM; at human β-glucosidase GBA1 [2], 165 ± 4 nM; on GBA2, 139 ± 60 nM. The “β-glucosidase GBA1 kinact” value at human β-glucosidase GBA1 [3] was 0.72 min^–1. Also, at human α-glucosidase GAA [4], the Ki was greater than 500 µM.
